From ChEMBL document CHEMBL1821684, “A novel and efficient one-pot synthesis of symmetrical diamide (bis-amidate) prodrugs of acyclic nucleoside phosphonates and evaluation of their biological activities” (Eur J Med Chem, 2011)
Activity calls are given as the source filed them. No cut-off for these calls is given here.

How the values were obtained:
Mus musculus [1] = organism: Mus musculus; test: Immunomodulatory activity in C57BL/6 mouse peritoneal cells assessed as inhibition of LPS-induced NO production at 25 uM after 24 hrs by Griess reagent method; type: functional
In short: (§1)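 Peritoneal cells pooled from 4 female C57BL/6 mice (8–10 weeks) were seeded at 2 × 10^6 cells/mL in complete RPMI-1640 with 10% FBS, at 37 °C and 5% CO2. Compound was given alone or with IFN-γ (5000 pg/mL) or IFN-γ plus E. coli LPS (100 pg/mL) for 24 h. Supernatant nitrite was measured with Griess reagent (5 min, A540) against a nitrite calibration curve.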

Mus musculus [2] = organism: Mus musculus; test: Immunostimulatory activity in C57BL/6 mouse peritoneal cells assessed as stimulation of LPS-induced NO production at 25 uM after 24 hrs by Griess reagent method; type: functional; in short: as §1
[3] = Antiproliferative activity against human HepG2 after 72 hrs by XTT assay; type: functional; conditions: HepG
In short: (§2)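 CCRF-CEM, HL-60 and HeLa S3 cells were grown in RPMI 1640 with 5% calf fetal serum, and Hep G2 cells in Eagle's MEM with 10% calf fetal serum. Cells were exposed to compound, and growth was ended 72 h after drug addition. Viability was then quantified by the XTT spectrophotometric assay.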

HL-60 = test: Antiproliferative activity against human HL60 after 72 hrs by XTT assay; type: functional, cell-based; conditions: HL-60, 72 h; in short: as §2
[4] = Antiproliferative activity against human HeLaS3 after 72 hrs by XTT assay; type: functional; conditions: HeLa S3, 72 h; in short: as §2
CCRF-CEM = test: Antiproliferative activity against human CCRF-CEM after 72 hrs by XTT assay; type: functional, cell-based; in short: as §2
[5] = test system: Human immunodeficiency virus 1; test: Antiviral activity against HIV1 3B infected in human MT-2 cells assessed as reduction in virus-induced cytopathic effect after 5 days by luminescence assay; type: functional, organism-based; conditions: Human immunodeficiency virus 1, 3B, MT2, 120 h
In short: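 MT-2 cells were kept below 0.6 × 10^6 cells/mL and infected in bulk with HIV-1 IIIB for 3 h at MOI 0.0055. They were seeded at 3 × 10^3 cells/well with 3-fold serial compound dilutions in triplicate, 0.5% DMSO final. After 5 days at 37 °C, cytopathic effect was read by CellTiter-Glo luminescence. EC50 came from non-linear regression of multiple data sets.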

[6] = Cytotoxicity against human MT2 cells assessed as inhibition of cell proliferation after 5 days by luminescence assay; type: cell-based
In short: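 Uninfected MT-2 cells at 3 × 10^3 cells/well were run on replicate plates alongside the antiviral assay, with 3-fold serial compound dilutions in triplicate and 0.5% DMSO final. After 5 days at 37 °C, viability was read by CellTiter-Glo luminescence. CC50 came from non-linear regression of multiple data sets.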

SMILES | inhibition (Mus musculus [1]) | Activity (Mus musculus [2]) | IC50 [3] [µM] | IC50 (HL-60) [µM] | IC50 [4] [µM] | IC50 (CCRF-CEM) [µM] | EC50 [5] [µM] | CC50 at 120 h [6] [µM]
CCOC(=O)[C@H](C)NP(=O)(COCCn1cnc2c(NC3CCCCCCC3)nc(N)nc21)N[C@@H](C)C(=O)OCC | inactive | inactive |  |  |  |  |  | 
CCOC(=O)[C@H](C)NP(=O)(COCCn1cnc2c(NC3CC3)nc(N)nc21)N[C@@H](C)C(=O)OCC [RABACFOSADINE] | inactive | inactive | 1.74 | 0.78 | 2.15 | 0.48 |  | 
C[C@H](Cn1cnc2c(N)nc(F)nc21)OCP(=O)(O)O |  |  |  |  |  |  | > 85.3 | > 100
CCOC(=O)[C@H](C)NP(=O)(CO[C@H](C)Cn1cnc2c(N)nc(N)nc21)N[C@@H](C)C(=O)OCC | inactive | inactive |  |  |  |  | 0.29 | > 100
Nc1nc(NC2CC2)c2ncn(C[C@@H](CF)OCP(=O)(O)O)c2n1 |  |  |  |  |  |  | 13.2 | > 100
CCOC(=O)[C@H](C)NP(=O)(CO[C@H](CF)Cn1cnc2c(N)ncnc21)N[C@@H](C)C(=O)OCC | inactive | inactive |  |  |  |  | 0.54 | > 100
CCOC(=O)[C@H](C)NP(=O)(CO[C@H](CF)Cn1cnc2c(NC3CC3)nc(N)nc21)N[C@@H](C)C(=O)OCC | inactive | inactive |  |  |  |  | 10.7 | > 100
CCOC(=O)[C@H](C)NP(=O)(COCCOc1cc(N)nc(N)n1)N[C@@H](C)C(=O)OCC | inactive | inactive |  |  |  |  | 1.13 | 73.3
CCOC(=O)[C@H](C)NP(=O)(COCCn1cnc2c(=O)[nH]c(N)nc21)N[C@@H](C)C(=O)OCC | inactive | inactive | 2.32 | 3.02 | 3.94 | 1.22 |  | 
C[C@H](Cn1cnc2c(N)nc(N)nc21)OCP(=O)(O)O |  |  |  |  |  |  | 0.94 | > 100
CCOC(=O)[C@H](C)NP(=O)(CO[C@H](C)Cn1cnc2c(N)nc(F)nc21)N[C@@H](C)C(=O)OCC | inactive | inactive |  |  |  |  | 5.51 | > 100
